Assay type in all cases: functional
The subject of test [1] is Rattus norvegicus. Briefly: Serum LH releasing potency in vivo after intraperitoneal administration in rats at 24 h. An outline of the steps: (§1)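 Blood was drawn by cardiac puncture under light ether anaesthesia at each time point. Serum LH was measured by double-antibody RIA against the LH-RP-3 reference, with three dilutions per serum. Values are mean ± SEM of five rats per group; the experiment was repeated twice more.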

The test system of test [2] is Rattus norvegicus. Briefly: Serum LH releasing potency in vivo after intraperitoneal administration in rats at 6 h. Summed up: as §1
The subject of test [3] is Rattus norvegicus. As to the kind of experiment: Serum LH releasing potency in vivo after intraperitoneal administration in rats at 0 h. An outline of the steps:
as §1

The subject of test [4] is Rattus norvegicus. As to the kind of experiment: Serum LH releasing potency in vivo after intraperitoneal administration in rats at 1.5 h. An outline of the steps: as §1
The test system of test [5] is Rattus norvegicus. Briefly: Serum LH releasing potency in vivo after intraperitoneal administration in rats at 10 h. An outline of the steps: as §1
Test [6] relates to Rattus norvegicus. Briefly: Serum LH releasing potency in vivo after intraperitoneal administration in rats at 3 h. An outline of the steps:
as §1

The species entered for test [7] is Rattus norvegicus. Briefly: LH releasing activity in rat. An outline of the steps:
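Fifteen-week-old female Wistar-derived rats (220–250 g), given 2 nmol/rat ip in 0.5 mL PBS. Blood drawn by cardiac puncture under light ether anesthesia at set times (1.5–24 h). Serum LH measured by double-antibody RIA at three dilutions per sample. Five rats per group; mean ± SEM.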

Three molecules from ChEMBL document CHEMBL1145079, “Receptor-mediated targeting of a photosensitizer by its conjugation to gonadotropin-releasing hormone analogues” (J Med Chem, 2003) can be followed below.

On to `C=CC1=C(C)c2cc3[nH]c(cc4nc(cc5[nH]c(cc1n2)c(C)c5CCC(=O)O)C(CCC(=O)NCCCC[C@@H](NC(=O)[C@H](Cc1ccc(O)cc1)NC(=O)[C@H](CO)NC(=O)[C@H](Cc1c[nH]c2ccccc12)NC(=O)[C@H](Cc1c[nH]cn1)NC(=O)[C@@H]1CCC(=O)N1)C(=O)N[C@@H](CC(C)C)C(=O)N[C@@H](CCCN=C(N)N)C(=O)N1CCC[C@H]1C(=O)NCC(N)=O)=C4C)c(C)c3C=C`, for which the Activity is 0.88 ng/mL with Rattus norvegicus [1]; 8.1 ng/mL in the test with Rattus norvegicus [2]; 0.53 ng/mL with Rattus norvegicus [3]; 10.64 ng/mL with Rattus norvegicus [4]; 2.9 ng/mL with Rattus norvegicus [5]; 11.57 ng/mL with Rattus norvegicus [6].
In the case of `C=CC1=C(C)c2cc3[nH]c(cc4nc(cc5[nH]c(cc1n2)c(C)c5CCC(=O)O)C(CCC(=O)NCCCC[C@@H](NC(=O)[C@H](Cc1ccc(O)cc1)NC(=O)[C@H](CO)NC(=O)[C@@H](Cc1c[nH]c2ccccc12)NC(=O)[C@@H](Cc1ccccc1)NC(=O)[C@H]1CCC(=O)N1)C(=O)N[C@@H](CC(C)C)C(=O)N[C@@H](CCCN=C(N)N)C(=O)N1CCC[C@H]1C(=O)NCC(N)=O)=C4C)c(C)c3C=C`, the ED50 in the test listed under Rattus norvegicus [7] amounted to 1.8 µM.
For `CC(C)C[C@H](NC(=O)[C@H](CCCCN)NC(=O)[C@H](Cc1ccc(O)cc1)NC(=O)[C@H](CO)NC(=O)[C@H](Cc1c[nH]c2ccccc12)NC(=O)[C@H](Cc1c[nH]cn1)NC(=O)[C@@H]1CCC(=O)N1)C(=O)N[C@@H](CCCN=C(N)N)C(=O)N1CCC[C@H]1C(=O)NCC(N)=O`, the Activity came out at 0.34 ng/mL in the test with Rattus norvegicus [1]; 2.94 ng/mL in the test with Rattus norvegicus [2]; 0.53 ng/mL in the test on Rattus norvegicus [3]; 72.5 ng/mL with Rattus norvegicus [4]; 1.12 ng/mL in the test on Rattus norvegicus [5]; 21.92 ng/mL in the test on Rattus norvegicus [6].
